Screens from PubChem BioAssay.
Hits are enriched below; roughly 3% of the tested compounds scored in any of these assays.
5HT1a antag = blocks the human serotonin 5-HT1a receptor. P08908. CHO 5-HT1a Ga15 NFAT-bla reporter, antagonist mode. inhibition, % at 10 µM. 62,000 compounds, 0.68% hits. AID 612;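 active means inhibition above the mean of all tested compounds plus 3 SD, cut at about 43% in these data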;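 further: receptor stimulated by 5-CT agonist at 100 nM near EC80; beta-lactamase reporter measured by ratiometric fluorescence of a cleavable substrate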
Target sequence (P08908 whole entry, looked up): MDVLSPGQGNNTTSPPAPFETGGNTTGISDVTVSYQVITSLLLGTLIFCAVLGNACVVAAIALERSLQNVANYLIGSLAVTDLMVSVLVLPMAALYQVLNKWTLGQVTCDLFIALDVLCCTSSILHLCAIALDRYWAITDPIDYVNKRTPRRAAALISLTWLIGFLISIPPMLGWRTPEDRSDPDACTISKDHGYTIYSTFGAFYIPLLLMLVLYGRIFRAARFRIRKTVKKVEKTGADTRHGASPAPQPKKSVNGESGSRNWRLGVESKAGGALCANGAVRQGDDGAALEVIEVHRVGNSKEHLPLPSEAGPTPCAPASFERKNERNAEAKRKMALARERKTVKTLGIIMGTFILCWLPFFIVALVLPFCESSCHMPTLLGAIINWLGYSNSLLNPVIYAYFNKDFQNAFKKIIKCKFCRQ
5HT1a ag = agonists of human 5-HT1a serotonin receptor; 65,000 compounds, 0.56% hits; CHO 5-HT1a Ga15 NFAT-bla reporter, FRET ratio; 0% basal, 100% maximal reference agonist; P08908; activation, % at 10 µM;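 active means activation above the screen-wide mean activation plus 3 SD, cut at about 19% in these data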
S1P3 agonist = S1P3 (human) receptor agonism | Q99500 | S1P3 NFAT-BLA reporter cells, FRET ratio; relative to 1 µM S1P, basal subtracted | activation, % at 4.5 µM | 60,000 compounds, 0.1% hits;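 active means activation above the screen-wide mean plus 3 SD, cut at about 4.5% in these data, passing the limit was not always enough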
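material = human S1P3 NFAT-BLA reporter CHO cells | schedule = 4 h compound at 37 °C, 2 h substrate at RT | measured by = fluorescent BLA substrate, ex 405 nm, em 460/535 nm ratio | controls = 1 µM S1P reference | replication = primary once, confirmation triplicate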
S1P1 ag pot = S1P1 (human) agonism or agonism potentiation. P21453. S1P1 CRE-bla cells, forskolin, beta-lactamase FRET, potentiator mode; S1P1 agonist co-added at EC20, 2 nM; 100% = saturating reference agonist, 0% = basal. activation, % at 9.5 µM. 56,000 compounds, 0.57% hits. AID 449;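 active means activation above a cutoff set at the mean activation of all tested compounds plus 3 SD, cut at about 54% in these data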;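 further: forskolin at 4 µM as EC80 and the EC20 agonist is SEW2871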
HTR1E antagonist = blocks the human 5-HT1E serotonin receptor | P28566 | CHO 5-HT1E Ga15 NFAT-bla reporter, FRET, antagonist | inhibition, % at 6 µM | 65,000 compounds, 0.99% hits | AID 571;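 active means inhibition above a set limit, the mean inhibition across every tested compound plus 3 SD, cut at about 29% in these data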;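 further: signal is the 460 over 535 nm emission ratio of beta-lactamase substrate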
HTR1E agonist = activates the human 5-HT1E serotonin receptor; CHO 5-HT1E Ga15 NFAT-bla reporter, FRET; 0% DMSO wells, 100% control agonist wells; activation, % at 6 µM; 65,000 compounds, 0.69% hits; AID 574;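 active means activation above a set limit, the screen-wide mean activation plus 3 SD, cut at about 8.5% in these data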
Large screens that a line does not name were inactive.

CC1(C)CC(c2csc(N)n2)CCO1 (stereo unspecified)	none
CC1(C)Cc2c(c(N3CCCC3)nc3sc4c(N5CCN(CCO)CC5)ncnc4c23)CO1	HTR1E antagonist 40.8 (no result: S1P3 agonist, S1P1 ag pot)
COc1cc2c(cc1OC)-c1cc(NC3CCCCC3)nc(=O)n1CC2	HTR1E antagonist 36.1
COc1cc(C)c(Cl)cc1S(=O)(=O)NCC1CCCO1 (stereo unspecified)	none
Cc1c(C(=O)OCC2CCCO2)[nH]c2c1C(=O)CC(c1ccco1)C2 (stereo unspecified)	none
CCOC(=O)COc1cccc2c(=O)n(CC(=O)NCc3ccc4c(c3)OCO4)ccc12	HTR1E antagonist 47.2
C(=C\c1ccccc1)/CSc1nnc(-c2ccccn2)n1Cc1ccco1	5HT1a antag 52.0
Cc1c(C(=O)N2CCOCC2)[nH]c2c1C(=O)CC(c1ccccc1Cl)C2 (stereo unspecified)	HTR1E agonist 40
Cc1cccc(NC(=O)Nc2ccc(C#N)cc2)n1	5HT1a antag 83, HTR1E antagonist 32
COc1ccc(C(=O)COC(=O)CCN=C2NS(=O)(=O)c3ccccc32)cc1OC	HTR1E agonist 20
COc1ccc(-c2cc(C(F)(F)F)nc(NCc3ccco3)n2)cc1OC	none (no result: S1P3 agonist, S1P1 ag pot)
Cc1cc(C)n(-c2nc(NCc3cccnc3)c3c4c(sc3n2)COC(C)(C)C4)n1	S1P3 agonist 13
CCN(Cc1ccccc1)C(c1ccccn1)c1nnnn1C(C)(C)CC (stereo unspecified)	5HT1a antag 45.3
CCCCS(=O)(=O)Nc1ccc(Cc2ccncc2)cc1	none
COc1cccc(-c2cc(C(F)(F)F)nc(NCc3ccco3)n2)c1	5HT1a antag 47.1 (no result: S1P3 agonist, S1P1 ag pot)
CN1/C(=C/C(=O)c2nc(S(C)(=O)=O)ncc2Cl)C(C)(C)c2ccccc21	5HT1a antag 62, S1P1 ag pot 110, HTR1E antagonist 51
O=C(NCCOc1nc(N2CCCCC2)nc(N2CCOCC2)n1)Nc1ccccc1	none (no result: S1P1 ag pot)
COC(=O)c1[nH]c2c(c1C)C(=O)CC(c1ccccc1)C2 (stereo unspecified)	5HT1a antag 55, HTR1E antagonist 68
Cc1ccc(NC(=O)CS(=O)CC(=O)Nc2ccc3c(c2)OCO3)cc1Cl (stereo unspecified)	none
Clc1ccccc1CSc1nnc(-c2ccccn2)n1Cc1ccco1	none (no result: S1P3 agonist, S1P1 ag pot)
CCCCCCC(=O)c1c(C)[nH]c(C(=O)OCC)c1C	HTR1E antagonist 36
N=c1c(C(=O)NC2CCCC2)cc2c(=O)n3ccccc3nc2n1CCN1CCOCC1	HTR1E agonist 17.8 (no result: S1P3 agonist, S1P1 ag pot)
COc1cccc(C(=O)Nc2ccc(C)cc2)c1	5HT1a ag 164.4 (no result: S1P3 agonist, S1P1 ag pot)
CCN(CC)c1nc(Nc2ccc(Cl)cc2)nc(OCC#N)n1	HTR1E antagonist 33.0
COc1ccccc1/C=C/CN1CCOCC1	none (no result: S1P1 ag pot)
CCc1cc2c(=O)c(-c3nc4ccccc4[nH]3)coc2c(CN2CCCC(C)C2)c1O (stereo unspecified)	none
O=C(Cn1cnc2c(oc3ccccc32)c1=O)NCC1CCCO1 (stereo unspecified)	none (no result: S1P3 agonist, S1P1 ag pot)
COc1cc2[nH]c3c(N4CCN(c5ccc(Cl)cc5)CC4)ncnc3c2cc1OC	none
CC(=O)NC1(c2cccc(F)c2)CCN(C(=O)Nc2ccc(C#N)cc2)CC1	none (no result: S1P3 agonist, S1P1 ag pot)
COc1ccccc1OCCC(=O)OCC(=O)Nc1ncc(Cl)cc1Cl	none
COc1nc(NCCC2=CCCCC2)nc(OC)n1	5HT1a ag 50.6 (no result: S1P1 ag pot)
C=CCn1c(O)c(C2=c3ccccc3=NC2=O)sc1=Nc1ccc(O)cc1	5HT1a antag 55
CCOc1ccccc1N1CCN(Cc2cccc(OC)c2O)CC1	none (no result: S1P1 ag pot)
O=C(NCCCn1ccnc1)c1ccncc1	none
Cc1nn2c(C(F)(F)F)cc(-c3ccc(Cl)cc3)nc2c1C(=O)N1CCOCC1	HTR1E agonist 37.8
